In PubChem BioAssay AID624353 (The Scripps Research Institute Molecular Screening Center, 2012) one finds IC50 data, which are given here for 24 compounds.

The structures appear in SMILES notation. pIC50: −log10 of the molar value. Calls of active or inactive are those of the source.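 How the source made its calls: active means insulin-degrading enzyme inhibitors with IC50 at or below 10 µM; inactive means the rest.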 Bounds are passed on as bounds.

In general, IC50 refers to the concentration at which inhibition is half-maximal. By pIC50 is commonly meant the negative decadic logarithm of the IC50, by convention in mol/L.

Sequence of Insulin-degrading enzyme (Homo sapiens) (P14735 whole entry, looked up): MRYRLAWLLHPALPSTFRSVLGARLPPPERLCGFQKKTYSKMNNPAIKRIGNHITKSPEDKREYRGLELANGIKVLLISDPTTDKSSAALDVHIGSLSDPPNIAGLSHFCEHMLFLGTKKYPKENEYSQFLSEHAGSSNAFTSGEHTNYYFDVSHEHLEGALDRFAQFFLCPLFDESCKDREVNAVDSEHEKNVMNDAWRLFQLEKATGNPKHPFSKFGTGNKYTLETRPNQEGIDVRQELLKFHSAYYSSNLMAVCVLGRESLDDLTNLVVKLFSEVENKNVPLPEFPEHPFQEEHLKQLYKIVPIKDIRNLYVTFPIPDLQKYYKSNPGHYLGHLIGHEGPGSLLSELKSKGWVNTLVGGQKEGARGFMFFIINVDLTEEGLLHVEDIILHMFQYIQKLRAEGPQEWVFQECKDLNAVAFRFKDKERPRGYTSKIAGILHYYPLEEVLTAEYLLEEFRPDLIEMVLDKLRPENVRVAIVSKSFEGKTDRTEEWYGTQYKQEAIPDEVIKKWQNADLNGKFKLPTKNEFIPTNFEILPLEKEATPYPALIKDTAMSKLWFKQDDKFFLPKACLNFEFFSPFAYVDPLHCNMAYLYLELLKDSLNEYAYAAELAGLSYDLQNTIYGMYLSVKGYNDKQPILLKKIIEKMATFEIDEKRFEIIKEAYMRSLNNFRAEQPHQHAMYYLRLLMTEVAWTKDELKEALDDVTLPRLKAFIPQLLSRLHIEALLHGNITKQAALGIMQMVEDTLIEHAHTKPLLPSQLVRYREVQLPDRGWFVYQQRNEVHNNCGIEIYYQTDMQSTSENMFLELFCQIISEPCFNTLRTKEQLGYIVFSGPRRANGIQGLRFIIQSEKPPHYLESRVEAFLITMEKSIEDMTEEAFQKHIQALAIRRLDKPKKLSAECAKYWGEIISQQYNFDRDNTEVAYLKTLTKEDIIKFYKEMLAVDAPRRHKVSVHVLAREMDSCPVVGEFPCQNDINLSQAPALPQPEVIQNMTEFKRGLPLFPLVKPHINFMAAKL

In the experiment the target is Insulin-degrading enzyme (Homo sapiens) (UniProt P14735). Briefly: IDE inhibitors, wild-type enzyme, late-stage follow-up, counter-screen for IDE inhibitor project, biochemical, fluorescence polarization, FAbetaB substrate, round 2 (AID 624353). The following applies: recombinant IDE, FAbetaB cleavage. The essentials:
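Material: recombinant wild-type insulin-degrading enzyme (IDE), purified enzyme. Amount: 1 nM IDE. Reagent: fluorescein-Aβ-biotin peptide substrate, 100 nM. Incubation: reaction at room temperature. Detection: fluorescence polarization, ex 485 nm, em 525 nm. Read-out basis: IC50 from sigmoidal fit of percent inhibition versus DMSO and Ii1 controls. Replicates: each compound dose-response run in triplicate.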
For orientation: The purpose of a counterscreen is to sort out artefacts and off-target activity.
For the compound `O=C(c1ccc(Oc2ccccc2)cc1)N1CCN(C(=O)C2COc3ccccc3O2)CC1` (centres undefined), the IC50 was > 33 µM (inactive).

As to `COc1ccc(C(=O)N2CCN(C(=O)COc3ccc(C)cc3)CC2)cc1OC`, the IC50 is > 33 µM (inactive).

For `c1coc(Cn2c(SCc3nc4ccccc4[nH]3)nnc2-c2ccco2)c1`, the IC50 was > 33 µM (inactive).

As for `c1ccc(-c2nnc(SCc3nc4ccccc4[nH]3)n2Cc2ccco2)cc1`, the IC50 was > 33 µM (inactive).

Regarding `COc1ccc(C(=O)N2CCN(C(=O)COc3ccccc3)CC2)cc1OC`, the IC50 was > 33 µM (inactive).

As for `COc1ccc(C(=O)N2CCN(C(=O)C3CC(=O)N(c4ccccc4)C3)CC2)cc1OC` (centres undefined), the IC50 is > 33 µM (inactive).

`COc1cccc(C(=O)N2CCN(C(=O)C3COc4ccccc4O3)CC2)c1` (centres undefined): the pIC50 is 5.40.

With `COc1ccc(C(=O)N2CCN(C(=O)C(c3ccccc3)c3ccccc3)CC2)cc1OC`, the IC50 is > 33 µM (inactive).

`COc1cc(C(=O)N2CCN(C(=O)C3COc4ccccc4O3)CC2)cc(Cl)c1OC` (centres undefined): the IC50 was > 33 µM (inactive).

Regarding `Cc1nc(COc2ccc(C(=O)N3CCN(C(=O)C4COc5ccccc5O4)CC3)cc2)cs1` (centres undefined), the IC50 is > 33 µM (inactive).

As to `Cc1ccc(-c2nnc(SCc3nc4ccccc4[nH]3)n2Cc2ccco2)cc1`, the IC50 was > 33 µM (inactive).

Regarding `Cc1ccc(COCc2nnc(SCc3nc4ccccc4[nH]3)n2Cc2ccco2)cc1`, the IC50 is > 33 µM (inactive).

With `COc1ccc(C(=O)N2CCN(C(=O)CCc3c[nH]c4ccccc34)CC2)cc1OC`, the IC50 was > 33 µM (inactive).

`Clc1ccc(COCc2nnc(SCc3nc4ccccc4[nH]3)n2Cc2ccco2)cc1`: the IC50 is > 33 µM (inactive).

Take `CC(=O)Nc1ccccc1C(=O)N1CCN(C(=O)C2COc3ccccc3O2)CC1` (centres undefined): the negative-log IC50 (pIC50) is 5.22.

For the compound `O=C(c1ccc2nc(C(F)(F)F)[nH]c2c1)N1CCN(C(=O)C2COc3ccccc3O2)CC1` (centres undefined), the negative-log IC50 (pIC50) is 5.15.

With `CCOc1ccc(C(=O)N2CCN(C(=O)C3COc4ccccc4O3)CC2)cc1` (centres undefined), the IC50 was > 33 µM (inactive).

Consider `COc1ccc(C(=O)N2CCN(C(=O)COc3ccc(Cl)cc3)CC2)cc1OC`, for which the IC50 was > 33 µM (inactive).

Consider `COc1ccc(OCC(=O)N2CCN(C(=O)c3ccc(OC)c(OC)c3)CC2)cc1`, for which the IC50 is > 33 µM (inactive).

In the case of `c1coc(Cn2c(SCc3nc4ccccc4[nH]3)nnc2-c2cnccn2)c1`, the IC50 is > 33 µM (inactive).

Consider `O=C(c1ccc(Oc2ccc(F)cc2)cc1)N1CCN(C(=O)C2COc3ccccc3O2)CC1` (centres undefined), for which the IC50 is > 33 µM (inactive).

Regarding `c1coc(Cn2c(SCc3nc4ccccc4[nH]3)nnc2-c2cccs2)c1`, the IC50 was > 33 µM (inactive).

For `O=C(c1ccc(OCC2CCCO2)cc1)N1CCN(C(=O)C2COc3ccccc3O2)CC1` (centres undefined), the IC50 was > 33 µM (inactive).

`c1ccc(-c2nnc(SCc3nc4ccccc4[nH]3)n2Cc2ccco2)nc1`: the IC50 was > 33 µM (inactive).
